Results reported in ChEMBL document CHEMBL1909554, “Total synthesis and bioactivity of the marine alkaloid pityriacitrin and some of its derivatives” (Eur J Med Chem, 2011).
Each block holds one compound with its values, some of them ahead of it. The source made the active and inactive calls. No cut-off for these calls is given here.

Assays:
[1] = Cytotoxicity against human MDA231 cells […] by MTT assay; type: functional, cell-based; conditions: MDA-MB-231
Summary of the method: (§1)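 MTT metabolic assay. Cells were exposed to compound continuously starting 18 h after setup, and survival was read at 96 h. IC50 is the concentration giving 50% growth inhibition relative to untreated cells. Values are means of three independent determinations.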

[2] = tested on: MCF7; assay: Cytotoxicity against human MCF7 cells […] by MTT assay; type: functional, cell-based; summary of the method: as §1
[3] = tested on: PC-3; assay: Cytotoxicity against human PC3 cells after 18 hrs by MTT assay; type: functional, cell-based; conditions: PC-3, 96 h, in the assay text read “after 96 hrs” for “after 18 hrs”; summary of the method: as §1
[4] = tested on: MDA-MB-231; assay: Induction of apoptosis in human MDA231 cells at 20 uM by annexin-V/7-AAD staining-based fluorescence assay; type: functional
Summary of the method: (§2)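 MDA-231 breast carcinoma cells were exposed to test compounds at 10, 20 or 50 µM, or to paclitaxel as reference at 10 or 50 nM. Results are expressed as percent apoptotic cells.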

[5] = tested on: MDA-MB-231; assay: Induction of necrosis in human MDA231 cells at 50 uM by annexin-V/7-AAD staining-based fluorescence assay; type: functional, cell-based
[6] = tested on: MDA-MB-231; assay: Induction of apoptosis in human MDA231 cells by annexin-V/7-AAD staining-based fluorescence assay; type: functional, cell-based
[7] = tested on: MDA-MB-231; assay: Induction of apoptosis in human MDA231 cells at 50 uM by annexin-V/7-AAD staining-based fluorescence assay; type: functional; summary of the method: as §2
[8] = molecular target: Aurora kinase B (Homo sapiens) (UniProt Q96GD4); assay: Inhibition of human recombinant Aurora B at 10 uM after 4 hrs by Kinase-Glo luminescent assay
Aurora kinase B (Homo sapiens), sequence (Q96GD4 whole entry): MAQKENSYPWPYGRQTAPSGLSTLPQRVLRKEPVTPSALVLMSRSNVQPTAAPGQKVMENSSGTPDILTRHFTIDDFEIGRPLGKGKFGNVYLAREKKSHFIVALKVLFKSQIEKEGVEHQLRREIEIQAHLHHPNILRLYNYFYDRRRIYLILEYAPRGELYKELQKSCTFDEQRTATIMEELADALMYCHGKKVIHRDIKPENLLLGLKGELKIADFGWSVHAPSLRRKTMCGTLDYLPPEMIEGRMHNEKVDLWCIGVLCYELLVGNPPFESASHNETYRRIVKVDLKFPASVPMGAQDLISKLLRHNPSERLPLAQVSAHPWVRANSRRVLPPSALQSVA
Summary of the method: (§3)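 Full-length human recombinant kinases were incubated in kinase buffer containing ATP and poly(Glu:Tyr) substrate, with or without compound at 10 µM final, for 4 h at room temperature. Remaining ATP was quantified by Kinase-Glo luminescence.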

[9] = molecular target: Epidermal growth factor receptor (Homo sapiens) (UniProt P00533); assay: Inhibition of human recombinant EGFR at 10 uM after 4 hrs by Kinase-Glo luminescent assay; summary of the method: as §3
Epidermal growth factor receptor (Homo sapiens), sequence (P00533 whole entry): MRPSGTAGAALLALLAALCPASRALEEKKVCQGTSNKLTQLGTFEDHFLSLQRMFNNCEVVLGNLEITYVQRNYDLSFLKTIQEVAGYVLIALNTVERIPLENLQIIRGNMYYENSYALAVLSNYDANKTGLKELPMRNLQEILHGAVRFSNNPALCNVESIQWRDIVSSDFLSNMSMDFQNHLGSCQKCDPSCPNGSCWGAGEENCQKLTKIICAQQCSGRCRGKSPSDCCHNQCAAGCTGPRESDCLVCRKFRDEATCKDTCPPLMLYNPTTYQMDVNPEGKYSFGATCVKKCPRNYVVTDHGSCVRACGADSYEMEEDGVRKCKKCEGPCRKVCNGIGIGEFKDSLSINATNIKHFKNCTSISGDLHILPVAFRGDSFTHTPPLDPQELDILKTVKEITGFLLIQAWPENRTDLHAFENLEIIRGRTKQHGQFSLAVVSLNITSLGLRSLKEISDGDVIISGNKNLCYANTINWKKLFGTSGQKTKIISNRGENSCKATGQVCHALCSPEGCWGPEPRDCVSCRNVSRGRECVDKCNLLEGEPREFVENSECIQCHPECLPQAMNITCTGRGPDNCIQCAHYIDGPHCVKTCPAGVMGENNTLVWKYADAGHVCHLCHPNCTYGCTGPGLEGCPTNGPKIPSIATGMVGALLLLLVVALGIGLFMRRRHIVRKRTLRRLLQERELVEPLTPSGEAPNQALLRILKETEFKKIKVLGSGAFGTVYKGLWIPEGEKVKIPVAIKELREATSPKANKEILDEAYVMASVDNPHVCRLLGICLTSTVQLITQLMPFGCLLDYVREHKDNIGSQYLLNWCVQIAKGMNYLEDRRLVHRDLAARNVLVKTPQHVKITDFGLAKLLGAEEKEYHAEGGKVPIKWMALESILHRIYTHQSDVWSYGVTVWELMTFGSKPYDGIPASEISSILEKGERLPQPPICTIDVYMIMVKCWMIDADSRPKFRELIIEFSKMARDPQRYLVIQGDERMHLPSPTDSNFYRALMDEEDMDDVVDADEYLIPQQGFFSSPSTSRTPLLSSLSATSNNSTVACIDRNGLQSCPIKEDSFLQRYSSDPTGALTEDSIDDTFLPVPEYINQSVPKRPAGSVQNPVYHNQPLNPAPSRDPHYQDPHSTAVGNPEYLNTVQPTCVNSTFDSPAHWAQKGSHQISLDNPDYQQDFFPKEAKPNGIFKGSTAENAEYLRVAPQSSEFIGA

[10] = molecular target: Dual specificity mitogen-activated protein kinase kinase 1 (Homo sapiens) (UniProt Q02750); assay: Inhibition of human recombinant MEK1 at 10 uM after 4 hrs by Kinase-Glo luminescent assay; summary of the method: as §3
Dual specificity mitogen-activated protein kinase kinase 1 (Homo sapiens), sequence (Q02750 whole entry): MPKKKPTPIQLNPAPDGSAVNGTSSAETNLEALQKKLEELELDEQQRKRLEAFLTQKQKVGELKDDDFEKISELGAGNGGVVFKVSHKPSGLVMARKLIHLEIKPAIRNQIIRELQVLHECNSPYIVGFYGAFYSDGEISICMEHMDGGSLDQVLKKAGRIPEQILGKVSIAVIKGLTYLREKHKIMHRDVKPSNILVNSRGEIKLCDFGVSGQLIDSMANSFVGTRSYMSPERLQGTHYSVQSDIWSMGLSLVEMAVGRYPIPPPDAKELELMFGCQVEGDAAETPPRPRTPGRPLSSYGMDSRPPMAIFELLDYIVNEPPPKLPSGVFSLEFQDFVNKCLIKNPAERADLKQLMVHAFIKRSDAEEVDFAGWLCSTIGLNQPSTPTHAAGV

[11] = molecular target: Focal adhesion kinase 1 (Homo sapiens) (UniProt Q05397); assay: Inhibition of human recombinant FAK at 10 uM after 4 hrs by Kinase-Glo luminescent assay; summary of the method: as §3
Focal adhesion kinase 1 (Homo sapiens), sequence (Q05397 2-1052 limits assumed): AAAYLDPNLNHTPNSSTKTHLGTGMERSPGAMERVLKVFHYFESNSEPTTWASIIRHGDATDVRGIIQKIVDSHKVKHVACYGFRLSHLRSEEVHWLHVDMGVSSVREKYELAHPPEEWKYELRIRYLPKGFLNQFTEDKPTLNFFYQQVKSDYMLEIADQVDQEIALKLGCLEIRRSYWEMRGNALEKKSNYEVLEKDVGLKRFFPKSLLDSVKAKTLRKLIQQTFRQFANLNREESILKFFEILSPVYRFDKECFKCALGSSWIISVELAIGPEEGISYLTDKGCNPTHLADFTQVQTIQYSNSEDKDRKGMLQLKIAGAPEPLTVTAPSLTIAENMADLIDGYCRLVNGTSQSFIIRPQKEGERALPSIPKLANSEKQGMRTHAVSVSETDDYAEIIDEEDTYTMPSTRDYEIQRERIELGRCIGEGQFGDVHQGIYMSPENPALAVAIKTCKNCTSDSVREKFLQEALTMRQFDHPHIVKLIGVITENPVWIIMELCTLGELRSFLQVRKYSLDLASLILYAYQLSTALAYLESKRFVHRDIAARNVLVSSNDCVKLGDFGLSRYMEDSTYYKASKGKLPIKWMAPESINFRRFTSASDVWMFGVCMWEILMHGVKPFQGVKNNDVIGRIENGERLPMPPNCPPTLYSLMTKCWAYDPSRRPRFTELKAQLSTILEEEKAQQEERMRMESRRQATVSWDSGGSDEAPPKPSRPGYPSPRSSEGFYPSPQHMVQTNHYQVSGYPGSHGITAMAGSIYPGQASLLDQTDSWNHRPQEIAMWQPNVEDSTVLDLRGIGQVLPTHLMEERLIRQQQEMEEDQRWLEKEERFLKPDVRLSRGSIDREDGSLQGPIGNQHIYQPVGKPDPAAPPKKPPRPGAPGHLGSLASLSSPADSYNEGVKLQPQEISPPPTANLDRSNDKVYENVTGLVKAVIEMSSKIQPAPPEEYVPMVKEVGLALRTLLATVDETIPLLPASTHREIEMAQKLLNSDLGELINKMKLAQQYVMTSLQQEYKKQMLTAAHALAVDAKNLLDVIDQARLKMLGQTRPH

[12] = molecular target: Proto-oncogene tyrosine-protein kinase Src (Homo sapiens) (UniProt P12931); assay: Inhibition of human recombinant Src at 10 uM after 4 hrs by Kinase-Glo luminescent assay; summary of the method: as §3
Proto-oncogene tyrosine-protein kinase Src (Homo sapiens), sequence (P12931 2-536 limits assumed): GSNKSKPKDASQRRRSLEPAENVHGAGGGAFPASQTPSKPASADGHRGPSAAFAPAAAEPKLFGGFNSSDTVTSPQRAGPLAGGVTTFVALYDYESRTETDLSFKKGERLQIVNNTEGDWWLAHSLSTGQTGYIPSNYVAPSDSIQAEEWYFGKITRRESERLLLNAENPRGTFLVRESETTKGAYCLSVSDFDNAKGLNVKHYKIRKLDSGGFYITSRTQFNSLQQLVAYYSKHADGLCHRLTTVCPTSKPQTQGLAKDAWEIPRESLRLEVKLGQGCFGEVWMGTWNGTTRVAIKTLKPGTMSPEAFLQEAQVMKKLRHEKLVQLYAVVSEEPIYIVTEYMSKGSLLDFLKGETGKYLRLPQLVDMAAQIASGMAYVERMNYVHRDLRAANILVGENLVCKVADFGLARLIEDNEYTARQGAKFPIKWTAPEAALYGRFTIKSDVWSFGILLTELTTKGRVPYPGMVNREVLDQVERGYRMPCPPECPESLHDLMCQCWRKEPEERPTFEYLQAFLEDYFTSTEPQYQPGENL

[13] = tested on: MDA-MB-231; assay: Induction of apoptosis in human MDA231 cells at 10 nM by annexin-V/7-AAD staining-based fluorescence assay; type: functional; summary of the method: as §2
[14] = tested on: MDA-MB-231; assay: Induction of apoptosis in human MDA231 cells at 50 nM by annexin-V/7-AAD staining-based fluorescence assay; type: functional; summary of the method: as §2

SMILES: COC(=O)c1cc2c([nH]c3ccccc32)c(C(=O)c2c[nH]c3ccccc23)n1
IC50 [1]: 12.6 µM

SMILES: CNCCNC(=O)c1cc2c([nH]c3ccc(O)cc32)c(C(=O)c2c[nH]c3ccccc23)n1
IC50 [1]: 4.36 µM

SMILES: COc1ccc2[nH]cc(C(=O)c3nccc4c3[nH]c3ccccc34)c2c1
IC50 [2]: 6.94 µM
IC50 [1]: 18.8 µM
IC50 [3]: 49.9 µM

SMILES: O=C(c1c[nH]c2ccc(Br)cc12)c1nccc2c1[nH]c1ccc(O)cc12
IC50 [2]: > 100 µM
IC50 [1]: > 100 µM
IC50 [3]: > 100 µM

SMILES: COc1ccc2[nH]cc(C(=O)c3nccc4c3[nH]c3ccc(O)cc34)c2c1
IC50 [2]: > 100 µM
IC50 [1]: 44.5 µM
IC50 [3]: > 100 µM

SMILES: NCCCCNC(=O)c1cc2c([nH]c3ccc(O)cc32)c(C(=O)c2c[nH]c3ccccc23)n1
IC50 [1]: 8.7 µM

SMILES: NCCNC(=O)c1cc2c([nH]c3ccccc32)c(C(=O)c2c[nH]c3ccccc23)n1
IC50 [1]: 12.6 µM

SMILES: O=C(O)c1cc2c([nH]c3ccccc32)c(C(=O)c2c[nH]c3ccccc23)n1
IC50 [2]: 23.4 µM
IC50 [1]: 24.8 µM
IC50 [3]: 16.9 µM
Activity [4]: 4.89%
Activity [5]: Active
Activity [6]: Dose-dependent effect
Activity [7]: 17.68%

SMILES: CNCCNC(=O)c1cc2c([nH]c3ccccc32)c(C(=O)c2c[nH]c3ccccc23)n1
IC50 [1]: 3.98 µM

SMILES: O=C(c1c[nH]c2ccc([N+](=O)[O-])cc12)c1nccc2c1[nH]c1ccccc12
IC50 [2]: > 100 µM
IC50 [1]: > 100 µM
IC50 [3]: 38.8 µM

SMILES: O=C(c1c[nH]c2ccccc12)c1nccc2c1[nH]c1ccccc12
IC50 [2]: > 100 µM
IC50 [1]: > 100 µM
IC50 [3]: 55.1 µM

inhibition [8]: 10%
inhibition [9]: 9%
inhibition [10]: 11%
inhibition [11]: 11%
inhibition [12]: 8%
SMILES: O=C(c1c[nH]c2ccccc12)c1nccc2c1[nH]c1ccc(O)cc12
IC50 [2]: 12.9 µM
IC50 [1]: 6.35 µM
IC50 [3]: 16.4 µM
Activity [4]: 11.16%
Activity [5]: Active
Activity [6]: Dose-dependent effect
Activity [7]: 41%

SMILES: CN(C)CCCNC(=O)c1cc2c([nH]c3ccc(O)cc32)c(C(=O)c2c[nH]c3ccccc23)n1
IC50 [1]: 2.51 µM

SMILES: CN(C)CCNC(=O)c1cc2c([nH]c3ccccc32)c(C(=O)c2c[nH]c3ccccc23)n1
IC50 [1]: 3.56 µM

SMILES: O=C(c1c[nH]c2ccc([N+](=O)[O-])cc12)c1nccc2c1[nH]c1ccc(O)cc12
IC50 [2]: > 100 µM
IC50 [1]: > 100 µM
IC50 [3]: > 100 µM

SMILES: NCCCCNC(=O)c1cc2c([nH]c3ccccc32)c(C(=O)c2c[nH]c3ccccc23)n1
IC50 [1]: 3.04 µM

SMILES: O=C(O)c1cc2c([nH]c3ccc(O)cc32)c(C(=O)c2c[nH]c3ccccc23)n1
IC50 [2]: 79 µM
IC50 [1]: 42 µM
IC50 [3]: 57.9 µM

SMILES: COC(=O)c1cc2c([nH]c3ccc(O)cc32)c(C(=O)c2c[nH]c3ccccc23)n1
IC50 [1]: 3.16 µM

SMILES: NCCNC(=O)c1cc2c([nH]c3ccc(O)cc32)c(C(=O)c2c[nH]c3ccccc23)n1
IC50 [1]: 15.8 µM

SMILES: CC(=O)O[C@H]1C(=O)[C@@]2(C)[C@H]([C@H](OC(=O)c3ccccc3)[C@]3(O)C[C@H](OC(=O)[C@H](O)[C@@H](NC(=O)c4ccccc4)c4ccccc4)C(C)=C1C3(C)C)[C@]1(OC(C)=O)CO[C@@H]1C[C@@H]2O [PACLITAXEL]
Activity [13]: 11.93%
Activity [14]: 17.23%

SMILES: COc1ccc2[nH]cc(C(=O)c3nc(C(=O)O)cc4c3[nH]c3ccccc34)c2c1
IC50 [2]: 3.4 µM
IC50 [1]: 12.1 µM
IC50 [3]: 32.3 µM

SMILES: NCCCNC(=O)c1cc2c([nH]c3ccccc32)c(C(=O)c2c[nH]c3ccccc23)n1
IC50 [1]: 2.48 µM

SMILES: O=C(c1c[nH]c2ccc(Br)cc12)c1nccc2c1[nH]c1ccccc12
IC50 [2]: 60.9 µM
IC50 [1]: > 100 µM
IC50 [3]: > 100 µM

SMILES: CN(C)CCNC(=O)c1cc2c([nH]c3ccc(O)cc32)c(C(=O)c2c[nH]c3ccccc23)n1
IC50 [1]: 1.33 µM

SMILES: CN(C)CCCNC(=O)c1cc2c([nH]c3ccccc32)c(C(=O)c2c[nH]c3ccccc23)n1
IC50 [1]: 6.02 µM
